Source: PubChem BioAssay
MrgX1 ag – agonists of human MrgX1 receptor. Q96LB2. MrgX1-HEK293 cells, Fluo-4 calcium fluorescence, agonist mode; stronger effect = higher value. B-score at 10 µM. 310,000 tested, 0.44% active;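 active = calcium response B-score plate-corrected fluorescence ratio at least 3 library SD, with starting fluorescence B-score inside 5 SD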
Target sequence (Q96LB2 whole entry, looked up): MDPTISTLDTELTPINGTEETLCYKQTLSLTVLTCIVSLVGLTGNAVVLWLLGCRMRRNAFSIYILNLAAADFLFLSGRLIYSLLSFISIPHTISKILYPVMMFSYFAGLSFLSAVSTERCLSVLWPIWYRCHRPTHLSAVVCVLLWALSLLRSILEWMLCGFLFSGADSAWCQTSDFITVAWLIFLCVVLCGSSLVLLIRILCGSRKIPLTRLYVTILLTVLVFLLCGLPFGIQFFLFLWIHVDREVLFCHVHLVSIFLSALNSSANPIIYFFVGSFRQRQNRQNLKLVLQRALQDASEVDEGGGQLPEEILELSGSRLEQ
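Test system: HEK293 cells stably expressing human MrgX1 receptor; amount: 15,000 cells per well; doses: compound delivered in addition one of three; times: overnight plating before 1 h dye loading; detection: Fluo-4 NW calcium-flux fluorescence, kinetic read; read-out basis: B-scored fluorescence response ratio; controls: positive and negative controls per plate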
MrgX1 allo act – allosterically activates human MrgX1 receptor signaling | B-score at 10 µM | AID 588675 | 310,000 tested, 0.63% active | Q96LB2 | MrgX1-HEK293, Fluo-4 calcium flux, FDSS; stronger effect = higher value;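 active = plate-corrected calcium response at least 3 library SD above typical, normal starting fluorescence, not activating the receptor alone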;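 note: compound read alongside a low EC10 to EC30 dose of BAM8-22 agonist; peak minus trough fluorescence over baseline measured at the second addition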
RGS4 pot – potentiators or activators of RGS4 | B-score at 10 µM | 310,000 tested, 0.92% active | HEK293 M3R/inducible RGS4, carbachol calcium flux Fluo4; stronger effect = lower value | AID 463111;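 active = B-score of the integrated calcium signal more than 4 SD below the library mean, with starting fluorescence not abnormally high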;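 note: negative B-score means reduced calcium response which marks RGS4 activation or potentiation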
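Assay system: Inducible-RGS4 HEK293 cells carrying M3 receptor | Schedule: Compound preincubation 20 min at room temperature before agonist | Signal: Kinetic calcium fluorescence imaging with Fluo4-AM dye, 2 µM | Read-out basis: B score from integrated fluorescence ratio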
MrgX1 antag – antagonists of human MrgX1 receptor | B-score at 10 µM | Q96LB2 | 310,000 tested, 1.3% active | MRGX1-HEK293 calcium flux, Fluo-4, BAM8-22 antagonism; stronger effect = lower value;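 active = calcium-response B-score plate-corrected more than 3 library SD below zero, starting fluorescence within 5 deviations, no agonist response on first addition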;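 note: peak minus trough fluorescence over baseline after final BAM8-22 challenge near maximal dose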
RGS4 inh – human RGS4 inhibition | HEK293 M3R/RGS4 inducible, Fluo-4 calcium flux; stronger effect = higher value; triggered by carbachol at its EC20 | B-score at 10 µM | 310,000 tested, 0.45% active | AID 463165;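 active = B-score, a plate-corrected calcium signal, over three deviations above library mean, with baseline fluorescence within five deviations of library mean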;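 note: RGS4 expression induced by doxycycline in cells with stable M3 receptor; B-score is computed from the integrated fluorescence ratio over baseline after carbachol; higher B-score means a larger calcium signal and so more RGS4 inhibition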
Target sequence (P49798 whole entry, looked up): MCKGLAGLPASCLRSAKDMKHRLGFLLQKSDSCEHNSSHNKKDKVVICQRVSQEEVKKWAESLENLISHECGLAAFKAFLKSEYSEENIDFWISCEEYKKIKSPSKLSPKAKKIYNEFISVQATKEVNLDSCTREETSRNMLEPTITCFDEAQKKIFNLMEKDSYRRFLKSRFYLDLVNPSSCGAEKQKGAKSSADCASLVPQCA
MrgX1 allo conf – reconfirmed allosteric activator of human MrgX1 receptor; shares compounds with MrgX1 allo act; MrgX1-HEK293, Fluo-4 calcium fluorescence, FDSS; AID 602413; activation (ratio percentage), % at 10 µM; 1,200 tested, 13% active;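 active = ratio at least 3 SD above the weak peptide control, stable starting fluorescence, no direct agonism earlier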;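 note: compound followed by low BAM8-22 agonist challenge near EC20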
HEK293 Ca flux – MrgX1 antagonist counter-screen hit in parental HEK293 cells; shares compounds with MrgX1 antag; Fluo-4 calcium fluorescence, FDSS; fluorescence ratio F(max-min)/F0 at 10 µM; 4,000 tested, 2% active; AID 624111;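 active = duplicate-averaged calcium fluorescence ratio at least three times the standard deviation of buffer wells, a nonspecific response in parental cells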
HEK293 Ca counter – counter-screen for MrgX1 allosteric activators: effect in parental HEK293 cells. fluorescence ratio F(max-min)/F0 at 10 µM. parental HEK293 calcium flux, Fluo-4 fluorescence ratio; stronger effect = higher value. AID 624114. shares compounds with MrgX1 antag. 4,000 tested, 0.4% active;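 active = calcium fluorescence ratio, averaged over duplicates, at least 3 SD of the buffer-well ratio, meaning a nonspecific response in receptor-free cells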;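 note: untransfected parental HEK293 lacking MrgX1 used as counterscreen for MrgX1 allosteric activators; fluorescence change taken during the second addition on a kinetic imager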
HEK293 Ca cntr2 – MrgX1 activator counter-screen hit in parental HEK293 cells | 4,000 tested, 8.7% active | shares compounds with MrgX1 antag | AID 624115 | fluorescence ratio F(max-min)/F0 at 10 µM | Fluo-4 calcium fluorescence (FDSS); stronger effect = higher value;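 active = calcium fluorescence ratio at least three times the spread of buffer wells, meaning a non-specific response in parental cells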
Active calls of the source: *; i = inactive; / = no result given. Shown are actives, neighbours in structure and some others; about 3.5% of the full set was active somewhere.

SMILES | MrgX1 ag | MrgX1 allo act | RGS4 pot | MrgX1 antag | RGS4 inh | MrgX1 allo conf | HEK293 Ca flux | HEK293 Ca counter | HEK293 Ca cntr2
O=[N+]([O-])c1ccc(-n2nnnc2-c2ccccc2)cc1 | i | i | i | i | i | / | / | / | /
COc1cccc(C(=O)/C=C/Nc2ccc(S(=O)(=O)Nc3cc(OC)nc(OC)n3)cc2)c1 | i | 20* | i | i | i | i | i | i | i
Cc1n[nH]c(=O)c2c(NC(=O)COC(=O)Cc3c(F)cccc3Cl)oc(C)c12 | i | i | i | i | i | / | / | / | /
Cc1ccc(SCCNC(=O)c2ccc(C)c(S(=O)(=O)Nc3ccccc3C)c2)cc1 | i | i | i | i | i | / | / | / | /
CCn1nc(C)c(CCC(=O)O)c1C | i | 10* | i | i | i | i | i | i | i
Cc1c(NC(=O)c2cc(-n3cnnc3)ccc2Cl)cccc1-c1nc2ccccc2s1 | i | i | i | i | i | / | / | / | /
O=C1CC(C(=O)N2CCOCC2)C2(CCCCC2)O1 (stereo not drawn) | i | i | i | i | i | / | / | / | /
Cc1ccc(-n2c(CCc3ccccc3)n[nH]c2=S)cc1C | i | 6.5* | i | i | i | i | i | i | i
O=C1NC(=Nc2ccc(Cl)cc2)/C(=C/c2ccco2)S1 | i | i | i | i | i | / | / | / | /
COc1ccccc1NC(=O)c1ccc(NS(=O)(=O)c2ccc(F)c(F)c2F)cc1 | i | 36* | i | i | i | 28%* | i | i | i
Cc1ccc(S(=O)(=O)N(CCC#N)C2CCCCC2)c2nsnc12 | i | 6.8* | i | i | i | i | i | i | i
O=C(OCCN1C(=O)c2ccccc2C1=O)c1cc(S(=O)(=O)N2CCOCC2)ccc1F | i | 6.8* | i | i | i | i | i | i | i
Cc1cccc(NS(=O)(=O)c2c(C)nc3scc(C)n3c2=O)c1 | i | 21* | i | i | i | i | i | i | i
O=C(Nc1nnc(SCC(=O)N2CCCCC2)s1)c1ccc(F)cc1F | i | 6.8* | i | i | i | i | i | i | i
CC1C(=O)Nc2ccccc2N1C(=O)c1ccc(Cl)c(Cl)c1 (stereo not drawn) | i | i | i | i | i | / | / | / | /
NC(=O)COC(=O)c1c2c(nc3ccccc13)CCCCC2 | i | i | i | i | i | / | / | / | /
O=S(=O)(NC(=S)NC1CCCCC1)c1ccc(Br)cc1 | i | 28* | i | i | i | 25%* | i | i | i
Cc1cc(Cl)ccc1OC(C)C(=O)Nc1ccccc1N1CCOCC1 (stereo not drawn) | i | 15* | i | i | i | i | i | i | i
COc1cccc(-c2nnn(CC(=O)O)n2)c1 | i | i | i | i | i | / | / | / | /
CCN(CC)c1ccc(N=Cc2cc(Br)ccc2O)cc1 | i | i | i | i | i | / | / | / | /
COc1cc(NS(=O)(=O)c2ccc(NC(C)=O)cc2)nc(OC)n1 | i | i | i | i | i | / | / | / | /
C=C(C)COc1ccc2c(C)c(CCC(=O)N3C[C@H]4C[C@@H](C3)c3cccc(=O)n3C4)c(=O)oc2c1 | i | 28* | i | i | i | i | i | i | i
COC(=O)Cc1[nH]n(-c2nc3ccccc3s2)c(=O)c1C(C)=Nc1ccc(Cl)cc1 | i | 12* | i | i | i | i | i | i | i
Fc1ccc(Nc2ncnc3sc4c(c23)CCC4)cc1 | i | 6.9* | i | i | i | i | i | i | i
Nc1ccc2c(c1)C(=O)N(CC1CCCO1)C2=O (stereo not drawn) | i | i | i | i | i | / | / | / | /
SMILES | MrgX1 ag | MrgX1 allo act | RGS4 pot | MrgX1 antag | RGS4 inh | MrgX1 allo conf | HEK293 Ca flux | HEK293 Ca counter | HEK293 Ca cntr2
CCOC(=O)c1cnc(SCc2nc(N)nc(Nc3ccccc3)n2)nc1N | i | i | i | i | i | / | / | / | /
O=C(CSc1nnnn1C1CCCC1)Nc1ccccc1N1CCOCC1 | i | 7.9* | i | i | i | i | i | i | i
CN(CC(=O)Nc1ccc(OC(F)(F)F)cc1)C(=O)Cc1c(Cl)cccc1Cl | i | i | i | i | i | / | / | / | /
Cc1cc(O)cc(C)c1Cl | i | 17* | i | i | i | i | i | i | i
Cc1cccn2c(=O)c(C=O)c(Cl)nc12 | i | i | i | i | i | / | / | / | /
Cc1cc2c(N3CCCCC3C)ncnc2s1 (stereo not drawn) | i | 7.1* | i | i | i | i | i | i | i
COc1ccc(N2CC(O)=C(c3nc(-c4ccc(F)cc4)cs3)C2=N)cc1Cl | i | i | i | i | i | / | / | / | /
O=C(Nc1ccc(F)cc1F)c1ccco1 | i | 7.6* | i | i | i | i | i | i | i
Cc1ccc(Nc2ncccc2C(=O)O)cc1C | i | i | i | i | i | / | / | / | /
O=C(CSC1=NCCN1)NC(c1ccccc1)c1ccccc1 | i | 13* | i | i | i | i | i | i | i
COc1ccc(N=C2SCC(=O)N2Cc2ccccc2)cc1 | i | 11* | i | i | i | i | i | i | i
Cc1ccc(C(=O)Nc2ncnc3sc4c(c23)CCCCC4)cc1 | i | 6.7* | i | i | i | 8.1%* | i | i | i
Cn1c(=O)c2[nH]c(-c3ccc(S(=O)(=O)O)cc3)nc2n(C)c1=O | i | i | i | i | i | / | / | / | /
S=C(NCCCN1CCOCC1)Nc1cccc(Cl)c1 | i | 11* | i | i | i | i | i | i | i
COc1cccc(-c2cc(C(=O)NCCc3ccccc3)no2)c1 | i | i | i | i | i | / | / | / | /
